# Results from ChEMBL document CHEMBL3272048, “Syntheses and uncoupling activities of alkyl dithiocarbazates and alkyl pyridinecarbonyldithiocarbazates” (J Med Chem, 1978).
# Activity calls are given as the source filed them. The calls are words filed in the database; no cut-off is given here.
# Tests used:
# [1] = species: Rattus norvegicus; assay: Respiration rate of electron transport protein complex in rat liver mitochondria […] assessed as oxygen consumption at 2 uM in presence of ascorbate and TMPD
# Summary of the method: (§1)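 Rat liver mitochondria at 3.0 mg protein in pH 7.4 medium (200 mM sucrose, 10 mM potassium phosphate, 2 mM MgCl₂, 1 mM EDTA), 25 °C. Substrate was 10 mM ascorbate plus 200 μM TMPD, with 2 μg rotenone. State 4 respiration was read as oxygen uptake on a Clark-type electrode.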
# [2] = species: Rattus norvegicus; assay: Respiration rate of electron transport protein complex in rat liver mitochondria […] assessed as oxygen consumption at 5 uM in presence of ascorbate and TMPD; summary of the method: as §1
# [3] = species: Rattus norvegicus; assay: Respiration rate of electron transport protein complex in rat liver mitochondria […] assessed as oxygen consumption at 1 uM in presence of ascorbate and TMPD; summary of the method: as §1
# [4] = species: Rattus norvegicus; assay: Respiration rate of electron transport protein complex in rat liver mitochondria […] assessed as oxygen consumption at 2 uM in presence of glutamate and malate
# Summary of the method: (§2)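 Oxygen uptake by rat liver mitochondria (3.0 mg protein) was measured with a Clark-type electrode at 25 °C. Medium at pH 7.4 held 200 mM sucrose, 10 mM potassium phosphate, 2 mM MgCl₂ and 1 mM EDTA. Substrate was 10 mM glutamate plus 10 mM malate.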
# [5] = species: Rattus norvegicus; assay: Respiration rate of electron transport protein complex in rat liver mitochondria […] assessed as oxygen consumption at 1 uM in presence of succinate
# Summary of the method: (§3)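 State 4 respiration of rat liver mitochondria (3.0 mg protein, 25 °C) was followed with a Clark-type electrode. Medium was pH 7.4 with 200 mM sucrose, 10 mM potassium phosphate, 2 mM MgCl₂ and 1 mM EDTA. Substrate was 10 mM succinate with 1 μg rotenone.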
# [6] = species: Rattus norvegicus; assay: Respiration rate of electron transport protein complex in rat liver mitochondria […] assessed as oxygen consumption at 1 uM in presence of glutamate and malate; summary of the method: as §2
# [7] = Uncoupling of electron transport protein complex in alkyl pyridine carbonyldithiocarbazates-stimulated rat liver mitochondria assessed as concentration required to 100% uncoupling
# Summary of the method: (§4)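 Rat liver mitochondria were isolated by the Hogeboom method, with protein measured by Biuret. Protein varied by footnote, 1.33–2.12 mg/3.3 mL. Mitochondria in state 4 were kept in pH 7.2 medium (200 mM sucrose, 10 mM phosphate, 2 mM MgCl₂, 1 mM EDTA, 10 mM succinate, 1 μg rotenone). They were titrated with compound in Me₂SO, and O₂ uptake was read by Galvani electrode. The minimum concentration giving maximal respiration release was taken; values are means of ≥3 runs.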
# [8] = species: Rattus norvegicus; assay: Respiration rate of electron transport protein complex in rat liver mitochondria […] assessed as oxygen consumption at 5 uM in presence of glutamate and malate; summary of the method: as §2
# [9] = species: Rattus norvegicus; assay: Respiration rate of electron transport protein complex in rat liver mitochondria […] assessed as oxygen consumption at 2 uM in presence of succinate; summary of the method: as §3
# [10] = Uncoupling of electron transport protein complex in alkyl pyridine carbonyldithiocarbazates-stimulated rat liver mitochondria up to 100 uM; summary of the method: as §4
# [11] = species: Rattus norvegicus; assay: Respiration rate of electron transport protein complex in rat liver mitochondria […] assessed as oxygen consumption at 6 uM in presence of ascorbate and TMPD; summary of the method: as §1
# [12] = Uncoupling of electron transport protein complex in alkyl pyridine carbonyldithiocarbazates-stimulated rat liver mitochondria up to 500 uM; summary of the method: as §4
SMILES,Activity [7] [µM],further results
CCCCCCCCCSC(=S)NNC(=O)c1ccncc1,0.86,Activity [1]: 222 min⁻¹; Activity [2]: 250 min⁻¹; Activity [3]: 214 min⁻¹; Activity [4]: 278 min⁻¹; Activity [5]: 361 min⁻¹; Activity [6]: 178 min⁻¹
CCCCCCCCSC(=S)NNC(=O)c1cccnc1,1.3,
CCCCCCCCSC(=S)NNC(=O)c1ccncc1,0.84,
CCCCCCCCCSC(=S)NNC(=O)c1cccnc1,1.1,Activity [1]: 227 min⁻¹; Activity [2]: 236 min⁻¹; Activity [8]: 263 min⁻¹; Activity [3]: 208 min⁻¹; Activity [4]: 178 min⁻¹; Activity [5]: 250 min⁻¹; Activity [9]: 300 min⁻¹; Activity [6]: 125 min⁻¹
CCCCCCCCCSC(=S)N(C)NC(=O)c1ccccn1,,Activity [10]: inactive
CCCCCCSC(=S)NNC(=O)c1cccnc1,89,
CCCCCCSC(=S)NN,350,
CCCCCCSC(=S)NNC(=O)c1ccccn1,50,
CCCSC(=S)NNC(=O)c1cccnc1,370,
CCCCCCCSC(=S)NNC(=O)c1ccncc1,1.95,
CCCCCCCSC(=S)N(C)NC(=O)c1ccccn1,,Activity [10]: inactive
CCCCCCCCCS/C(S)=N/NC(=O)c1ccccn1,2.9,Activity [11]: 248 min⁻¹; Activity [8]: 180 min⁻¹; Activity [3]: 220 min⁻¹; Activity [4]: 111 min⁻¹; Activity [5]: 167 min⁻¹; Activity [9]: 250 min⁻¹; Activity [6]: 89 min⁻¹
CCCCCCCSC(=S)NN,140,
CCCCCSC(=S)NNC(=O)c1ccncc1,17.5,
CCCCCSC(=S)NN,900,
CCCCCCSC(=S)N(C)NC(=O)c1ccccn1,,Activity [10]: inactive
CCCCCCCSC(=S)NNC(=O)c1cccnc1,14,
CSC(=S)NNC(=O)c1cccnc1,2160,

SMILES,Activity [7] [µM],further results
CCSC(=S)NNC(=O)c1ccccn1,1280,
CCCSC(=S)NNC(=O)c1ccncc1,109,
CCCSC(=S)NNC(=O)c1ccccn1,290,
CCSC(=S)NNC(=O)c1cccnc1,1000,
CSC(=S)NNC(=O)c1ccncc1,1900,
CCCCSC(=S)NNC(=O)c1ccccn1,240,
CCCCCCCSC(=S)NNC(=O)c1ccccn1,4.7,
CCCCCSC(=S)NNC(=O)c1ccccn1,90,
CCCCCCCCSC(=S)N(C)NC(=O)c1ccccn1,,Activity [10]: inactive
CCCCSC(=S)NNC(=O)c1ccncc1,62.5,
CCCCCSC(=S)N(C)NC(=O)c1ccccn1,,Activity [12]: inactive
CCSC(=S)NNC(=O)c1ccncc1,1200,
CSC(=S)NNC(=O)c1ccccn1,1870,
CCCCCCCCSC(=S)NNC(=O)c1ccccn1,3.7,
CCCCSC(=S)NNC(=O)c1cccnc1,360,
CCCCCSC(=S)NNC(=O)c1cccnc1,105,
CCCCCCSC(=S)NNC(=O)c1ccncc1,6.58,
